assay: Toxicity liver stage against HepG2, at 10uM; type: cell-based; set-up: test concentration 10 uM, cell line HepG2-A16-CD81EGFP; details: human, HepG2-A16-CD81EGFP cells; read-out: INHIBITION
Procedure, shortened: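 Uninfected HepG2-A16-CD81EGFP cells, 3 × 10^3 per well, 1536-well, plated on prespotted compound at 10 μM final, parasite-free screening media added to match infected plates; puromycin 10 μM positive, DMSO 0.5% negative; run in parallel with 48 h PbLuc assay at 37 °C, 5% CO2; viability by CellTiter-Glo luminescence, normalized to controls.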

Structure (SMILES) | cytotoxicity at 10 µM
CC(C)CNC1(Cc2cc(-c3ccccc3)on2)COC1 | 1.74%
COc1ccc2c(c1)nc1n2[C@@H](CNCc2ccccc2)COC1 | -0.201%
COCC(=O)N1CCN(C(=O)C2CCCCC2)[C@@H](C(=O)OC)C1 | 1.08%
COc1cnc(CSc2nnc(C)s2)cc1OCC(=O)NC1CCCC1 | 3.43%
C[C@@H](O)CNC(=O)c1nc(CC(=O)Nc2ccccc2)no1 | 7.49%
COCCn1cc(C(=O)NC2CCS(=O)(=O)C2)c2ccccc2c1=O (stereo not given) | -4.17%
CCCN1CCc2nc(SCc3ccccc3F)[nH]c(=O)c2C1 | -2.62%
COc1nn(C)cc1C(=O)N1CCC(c2nnc(-c3ccsc3)o2)CC1 | 8.08%
CN1CCN(c2cc(NC(=O)c3cnccn3)ncn2)CC1 | -1.23%
COC(=O)c1sccc1S(=O)(=O)NCCC(O)c1ccoc1 (stereo not given) | -2.64%
Fc1cnc(N2CCO[C@H]3CN(CC4CCOC4)C[C@H]32)nc1 (stereo not given in full) | 12.3%
O=C(O)C1CCN(c2ccc(Sc3ccc(Br)cc3)nn2)CC1 | 9.14%
COC(=O)c1sc(C(F)(F)F)cc1OC | 4.69%
CC(C)c1cc(C(F)(F)F)n2nc(C3CCN(S(C)(=O)=O)C3)cc2n1 (stereo not given) | -1.14%
CC1=NOC2(CCN(Cc3c[nH]c4ccccc34)CC2)C1 | 4.54%
O=C(O)CCNC(=O)C1(c2cccc(Br)c2)CCOCC1 | 6.92%
OCCN1CCN(Cc2cc(Cl)cc3cccnc23)CC1 | -8.12%
O=C(CSCc1ccccn1)NCC1CC1 | -3.42%
O=C(C1CCOC1)N1CCN(CC2CC2)c2ccccc21 (stereo not given) | 8.93%
CCOc1c(F)cccc1C(=O)N(CC)C(C)c1cccnc1 (stereo not given) | 11.8%
CC(C)c1nc2n(n1)CC(NCc1cc3ccccc3o1)CC2 (stereo not given) | -3.61%
CCc1nc(C)c(C(C)N(C)CCc2ccccn2)s1 (stereo not given) | -6.51%

Structure (SMILES) | cytotoxicity at 10 µM
CCOCCCC(=O)NCc1ccc(N2CCCCC2)cc1 | -4.06%
O=C1NCC(C(=O)N(Cc2ccc(C(F)(F)F)cc2)C2CC2)N1 (stereo not given) | 4.54%
CC1(NC(=O)Cc2cccs2)CCS(=O)(=O)C1 (stereo not given) | 8.39%
CCN(C(c1cccnc1)c1ccc2c(c1)CCC2)S(C)(=O)=O (stereo not given) | 5.82%
c1ccc2nc(N3CCCC3c3nnc4n3CCCCC4)cnc2c1 (stereo not given) | -1.63%
CCN1CCC(NC(=O)NCC(O)c2ccc(Cl)c(F)c2)CC1 (stereo not given) | -3.82%
COc1ccc(-c2ccc(C(=O)NS(C)(=O)=O)c(F)c2)cc1 | 5.7%
COc1cccc(CNC(C)c2ccc(-n3ccnc3)cc2)c1O (stereo not given) | -47.4%
CCc1noc(CCCC(=O)N2CCCC(c3ccn[nH]3)C2)n1 (stereo not given) | -0.799%
COc1ccc(S(=O)(=O)NC2(CC(N)=O)CCC2)cc1 | 11.7%
CCOc1cc(CNC(=O)C(C#N)c2nc(C)cs2)ccc1OC(F)F (stereo not given) | 8.61%
O=C(c1ncncc1Cl)N1CCC2(CCCC2)CC1 | 1.06%
CC(CO)(NC(=O)Nc1nnc(C2CC2)s1)C1CCCCC1 (stereo not given) | 20%
Cc1n[nH]c(C)c1C1CCCN1C(=O)NCC(=O)NC(C)(C)C (stereo not given) | -11.7%
O=C(c1ccc[nH]1)N1CCc2nnc(Cn3cccn3)n2CC1 | 5.62%
Cc1ncccc1NC(=O)[C@@H]1CCO[C@@H]2CCN(c3ccncn3)C[C@H]21 | 5.59%
COc1cc(N2CCC3(CC2)C(c2ccncc2)CC(=O)N3C)ncn1 (stereo not given) | -107%
Cn1cnc(-c2nc(C(=O)NCCN3CCOCC3)c3ccccn23)c1 | -103%
COCC(=O)N1CC[C@@H]2CN(Cc3cccnc3)S(=O)(=O)[C@@H]2CC1 | -113%
Cn1cc(CN2CCCC3(CCN(Cc4cccnc4)C3=O)C2)cn1 (stereo not given) | -3.99%
CNc1nc2c(s1)C(=O)CN(C(=O)NCc1ccccc1)C2 | 24.4%
CN(Cc1ccsc1)c1nc(-c2ccccn2)nc2c1CCNCC2 | -6.18%

Structure (SMILES) | cytotoxicity at 10 µM
CC(=O)N[C@@H]1CN(C(=O)c2ccncc2)C[C@H]1c1ccc(C)cc1 | 4.58%
Cc1cc(CN2CCC(C3CCN(Cc4cccnc4)CC3)C2)[nH]n1 (stereo not given) | 11%
CCc1ccccc1-c1cc(C)nc(N)n1 | 1.12%
CCc1nnc(CN2CCC3(CCC(=O)N(C4CCCC4)C3)CC2)o1 | -5.16%
CCn1ccnc1CN(C)C(C(=O)O)c1ccc(C(C)(C)C#N)cc1 (stereo not given) | -9.1%
CSc1cccc(CNC(=O)[C@H]2CNC[C@@H](C(=O)N3CCOCC3)C2)c1 | -6.91%
Cc1cc2[nH]c(CN3CCOC(c4ccc(F)cc4)C3)cc(=O)n2n1 (stereo not given) | -4.89%
O=C(Nc1ccc(F)c(Cl)c1)N1CCCN([C@H]2COC[C@@H]2O)CC1 | -40.7%
CC1=NOC(C(=O)N(C)CCCn2nc(C)cc2C)C1 (stereo not given) | 3.53%
O=C(CCc1cc2n(n1)CCCN(C(=O)c1ccncc1)C2)NC1CC1 | 12.2%
N[C@H]1CN(S(=O)(=O)N2CCCCCC2)C[C@@H]1c1ccccc1 | 2.14%
Clc1ccccc1Cc1noc(CN2CCCC(CN3CCCC3)C2)n1 (stereo not given) | -3.15%
O=C(CCCn1cncn1)N1CCC2(CCCN(C3CCCC3)C2=O)C1 (stereo not given) | -1.8%
Cc1ocnc1C(=O)N[C@H]1CN(CC2CCC2)C[C@@H]1C(C)C | -2.94%
Cc1cc(C)c2c(N(C)CC3CCN(CC(C)C)C3)ncnc2n1 (stereo not given) | 1.61%
FC(F)(F)C1CN(Cc2cccc(OCc3ccccn3)c2)CCO1 (stereo not given) | 1.48%
O=C1Nc2ccccc2C12CCCN(Cc1ccc3c(c1)OCCO3)C2 (stereo not given) | 0.529%
Cn1cccc1-c1cc(C(=O)NCCc2nnc(N)s2)[nH]n1 | -7.22%
OCc1ccc(-c2nccn2CCC2=CCCCC2)o1 | 4.19%
Cc1cc(-c2ccncc2)ccc1OCC(N)=O | 18.1%
COCCC1(CO)CCCN(C(=O)c2cccnc2OC)C1 (stereo not given) | -47.8%
CN(C)S(=O)(=O)N1CCN(c2ccnc(N3CCCCC3)n2)CC1 | -1.48%

Structure (SMILES) | cytotoxicity at 10 µM
CC(C)(C)CN1CCCC2(CCN(C(=O)c3ccc(O)nc3)C2)C1 (stereo not given) | -0.937%
N[C@@H](Cc1c[nH]cn1)C(=O)N1CCC(Oc2ccc(F)cc2)CC1 | 0.828%
Cc1cc(C2CCCN(C(=O)c3ccc(Cl)o3)C2)n[nH]1 (stereo not given) | -5.02%
CCc1cnc(CN(C(C)=O)C2CCN(CCc3ccncc3)C2)o1 (stereo not given) | -5.95%
COc1cccc(C(=O)N2CCN(Cc3nc(C(C)C)no3)CC2)c1 | -18.7%
Cc1cc(NC(=O)CN2CCc3cncnc3C2)on1 | -17.6%
COc1ncccc1NC(=O)C1CCOCC1 | -29.8%
O=C1NCC(C(=O)Nc2ncc(Cc3ccc(F)cc3F)s2)N1 (stereo not given) | -4.01%
O=C(c1cccc2c1OCO2)N1CCCC(n2ccnc2)C1 (stereo not given) | -3.29%
COc1ncccc1CNC(=O)Nc1cccnc1N1CCCC1 | -10.4%
CN(Cc1noc(C2CC2)n1)C1CCN(CCc2cccs2)C1 (stereo not given) | -5.98%
OCC1CCCN1c1cc(NCc2ccsc2)ncn1 (stereo not given) | 38.8%
CC(O)CN(CC(=O)NC1CCCCC1)c1ccccc1 (stereo not given) | -6.08%
COCCNC(=O)CN1CCN(c2nc(C)cs2)C(C)C1 (stereo not given) | -4.03%
Cc1nnc(C(C)N2CCN(Cc3ccc(C#N)cc3)CC2)o1 (stereo not given) | -12.2%
NC(=O)c1ccc(S(=O)(=O)NC(=O)COc2ccc3c(c2)CCC3)cc1 | -2.27%
CC(C)N1CCN(C(=O)Nc2cnn(CC(N)=O)c2)CC1 | -12.2%
Cc1cccc(C(=O)NC(CN2CCCC2=O)c2ccccc2)n1 (stereo not given) | -9.16%
CN(CC(=O)N1CCCC1Cn1cccn1)c1cnccn1 (stereo not given) | -5.1%
O=C(c1cccc2c1OCO2)N1CCCC1c1noc(C2CC2)n1 (stereo not given) | -23.2%
COc1cc(S(=O)(=O)N2CCc3ccc(F)cc32)cc(C(=O)O)c1OC | 7.12%
COc1cc(C(=O)N2CCCS2(=O)=O)ccc1C | 2.72%

Structure (SMILES) | cytotoxicity at 10 µM
O=C(c1cc(Cl)c2c(c1)OCO2)N1CCCC(n2ccnc2)C1 (stereo not given) | -6.93%
CCCNC(=O)Cn1cc(-c2ccccc2)cn1 | -0.553%
Cc1nc(C2CCCN(C(=O)c3cnn(C(C)(C)C)c3)C2)no1 (stereo not given) | 0.818%
Cc1cn2nc(N3CCCC3CC(C)(C)C)sc2n1 (stereo not given) | 3.46%
COc1ccnc(N2CCN(C(=O)Cc3ccc(C#N)cc3)CC2)n1 | 4.09%
CC(C)c1nccn1C1CCCN(C(=O)c2ccnc(N(C)C)c2)C1 (stereo not given) | 5.1%
O=C(CCSc1ccc(F)cc1)NS(=O)(=O)c1ccc2c(c1)OCCO2 | 2.36%
Cc1oncc1C(=O)N[C@@H]1CN(Cc2ccoc2)C[C@@H]2CCCO[C@@H]21 | -108%
CC(NCc1ccc(OCC(N)=O)cc1)c1ccc(Cl)cc1 (stereo not given) | 11.2%
c1coc(CN2CCC(c3ccc4c(c3)OCO4)CC2)c1 | -1.55%
CNC(=O)C1Cn2ccnc2C2(CCN(Cc3cccnc3)CC2)O1 (stereo not given) | -3.37%
Clc1ccccc1CN1CCc2nc(C3CCCCN3)ncc2C1 (stereo not given) | -3.12%
Cc1ccccc1CN1C[C@@H]2COC[C@]2(CNC(=O)C2CCC2)C1 | -110%
Cn1cc(C(=O)N2CC[C@@H]3[C@@H]2CCN3Cc2cccc(F)c2)cn1 | -2.21%
Cc1csc(CN2CCC3(CC2)COC(COCC2CC2)C3)n1 (stereo not given) | -108%
O=C(O)c1c(-c2cncnc2)ncc2c1CCN(CC1CCOC1)C2 (stereo not given) | -102%
COCC(=O)N1CCC2(CC1)C(=O)N(Cc1cccnc1)CCN2C | 0.964%
CCN1C(=O)CC(c2ccccc2)C12CCN(CC1CCOCC1)CC2 (stereo not given) | 3.06%
O=C1COC2(CCN(C(=O)c3ccco3)CC2)CN1Cc1cccnc1 | 7.2%
c1ccc(OCc2nnc3n2CCN(CC2CCOCC2)C3)nc1 | 1.65%
c1cncc(N2CCOCC3(CCCN(c4nncs4)C3)C2)c1 (stereo not given) | -1.42%
COCCN1CCN(C=C2NN=C(c3occc3C)O2)CC1 | -49.4%

Source: ChEMBL document CHEMBL4513216, “Probing the Open Global Health Chemical Diversity Library for Multistage-Active Starting Points for Next-Generation Antimalarials” (ACS Infect Dis, 2020)
